Format in all cases: functional
The nature of experiment [1]: Selectivity ratio of IC50 for cytotoxicity against human A-431 cells assessed as cell growth inhibition to IC50 for cytotoxicity against human A-431 cells expressing ABCB1 assessed as cell growth inhibition.
Experiment [2] is described as follows: Selectivity ratio of IC50 for cytotoxicity against human MES-SA cells assessed as cell growth inhibition to IC50 for cytotoxicity against multidrug resistance human MES-SA/Dx5 cells assessed as cell growth inhibition.
Experiment [3] in a line: Selectivity ratio of IC50 for cytotoxicity against human MES-SA cells assessed as cell growth inhibition in presence of P-gp inhibitor Tariquidar to IC50 for cytotoxicity against multidrug resistance human MES-SA/Dx5 cells assessed as cell growth inhibition in presence of P-gp inhibitor Tariquidar.
Experiment [4] deals with A-431. Nature of the experiment: Cytotoxicity against human A-431 cells assessed as cell growth inhibition after 72 hrs by PrestoBlue reagent based cell viability assay. As to conditions: A-431, 72 h. In outline: (§1)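 A431 and retrovirally P-gp (ABCB1)-transduced A431 cells kept in supplemented DMEM; 5000 cells/well attached 24 h, then serial compound dilutions for 72 h. Medium removed, 5% PrestoBlue (resazurin) added, 1 h at 37 °C, fluorescence ex 555/em 585 nm.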

For experiment [5], the system named is MES-SA. Kind of experiment: Cytotoxicity against human MES-SA cells assessed as cell growth inhibition incubated for 72 hrs in presence of P-gp inhibitor Tariquidar by PrestoBlue reagent based cell viability assay. In outline:
(§2)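 MES-SA and doxorubicin-selected MES-SA/Dx5 cells in DMEM with 10% FBS, 5 mmol/L glutamine, penicillin/streptomycin; 5000 cells/well attached 24 h, serial compound dilutions for 72 h, with or without 1 μM tariquidar. 5% PrestoBlue added after supernatant removal, 1 h at 37 °C, read ex 555/em 585 nm. Mean IC50 with SD, 2–53 independent assays.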

The test system of experiment [6] is MES-SA. Kind of experiment: Cytotoxicity against human MES-SA cells assessed as cell growth inhibition incubated for 72 hrs by PrestoBlue reagent based cell viability assay. In outline:
as §2

Experiment [7] deals with MES-SA/Dx5. Kind of experiment: Cytotoxicity against multidrug resistance human MES-SA/Dx5 cells assessed as cell growth inhibition incubated for 72 hrs in presence of P-gp inhibitor Tariquidar by PrestoBlue reagent based cell viability assay. The note with it: MES-SA/Dx5, 72 h. In outline: as §2
Experiment [8] has as its system MES-SA/Dx5. Kind of experiment: Cytotoxicity against multidrug resistance human MES-SA/Dx5 cells assessed as cell growth inhibition incubated for 72 hrs by PrestoBlue reagent based cell viability assay. As to conditions: MES-SA/Dx5, 72 h. An outline of the steps: as §2
Experiment [9] concerns A-431. Kind of experiment: Cytotoxicity against human A-431 cells expressing ABCB1 assessed as cell growth inhibition incubated for 72 hrs by PrestoBlue reagent based cell viability assay. As to conditions: A-431, 72 h. In outline:
as §1

Consider `CN1CCN(C(c2ccccn2)c2cc(Cl)c3cccnc3c2O)CC1` (stereo unspecified), for which the “Ratio IC50” value came to 2.8 in experiment [1] and 1.2 in experiment [2]. For `CN1CCN(C(c2cccnc2)c2ccc3cccnc3c2O)CC1` (stereo unspecified), the “Ratio IC50” value in experiment [2] is on record as 1.5.

For the molecule `COCc1cc(CN2CCCC2)c(O)c2ncccc12`, the “Ratio IC50” value in [1] was 13.1; in [3] it was 3. For `CCN1CCN(C(c2cccnc2)c2cc(Cl)c3cccnc3c2O)CC1` (stereo unspecified), the “Ratio IC50” value in experiment [2] amounted to 0.9.

`CN1CCN(Cc2cc(Cl)c3cccnc3c2O)CC1`: in experiment [1], the “Ratio IC50” value was 2.3. Take `COCc1cc(CN2CCN(C)CC2)c(O)c2ncccc12`: the “Ratio IC50” value in [1] was 2.9.

Regarding `Oc1ccc(CN2CCN(c3ccccc3)CC2)c2cccnc12`, in experiment [2], the “Ratio IC50” value worked out at 0.9. Consider `Oc1c(CN2CCN(c3ccc(F)cc3)CC2)cc(Cl)c2cccnc12`, for which the “Ratio IC50” value in [1] amounted to 1.3. Take `Oc1c(C(c2ccccn2)N2CCCCC2)cc(Cl)c2cccnc12` (stereo unspecified): the “Ratio IC50” value in [1] is on record as 2.1; in [3], 2.5. Take `Oc1c(C(c2ccccn2)N2CCOCC2)ccc2cccnc12` (stereo unspecified): the “Ratio IC50” value in experiment [2] was found to be 1.6. Take `CC(C)OCc1cc(CN2CCN(c3ccccc3)CC2)c(O)c2ncccc12`: the “Ratio IC50” value was 3.9 in experiment [1], 4.3 in [2] and 1.5 in experiment [3]. `Oc1c(CN2CCN(c3ccccn3)CC2)cc(Cl)c2cccnc12`: the “Ratio IC50” value in experiment [1] is on record as 1.2. For the molecule `Oc1c(CN2CCN(c3ccccc3)CC2)cc(Cl)c2cccnc12`, the results for the “Ratio IC50” value in experiment [1] and in experiment [2] were 1.3 and 6, respectively. For `CCCCOCc1cc(CN2CCN(C)CC2)c(O)c2ncccc12`, the “Ratio IC50” value in experiment [1] is listed as 2.4. Consider `CCN(CC)Cc1ccc2cccnc2c1O`, for which, in [1], the “Ratio IC50” value is given as 2.7. Take `Oc1c(CN2CCCC2)ccc2cccnc12`: the “Ratio IC50” value in [1] stood at 5.2.

On to `Oc1c(CN2CCCCC2)cc(Cl)c2cccnc12`, for which the “Ratio IC50” value in experiment [1] was determined as 3.9. As to `CC(C)OCc1cc(CN2CCOCC2)c(O)c2ncccc12`, the “Ratio IC50” value in [1] stood at 2.5.

As to `CCN1CCN(Cc2ccc(O)c3ncccc23)CC1`, the “Ratio IC50” value in experiment [2] is reported as 0.8. With `Oc1c(C(c2ccncc2)N2CCOCC2)ccc2cccnc12` (stereo unspecified), the “Ratio IC50” value in [3] is 1.4. With `Oc1ccc(CN2CCCCCC2)c2cccnc12`, the “Ratio IC50” value in experiment [2] is given as 1.2. Regarding `Oc1c(C(c2cccs2)N2CCOCC2)cc(Cl)c2cccnc12` (stereo unspecified), the “Ratio IC50” value in experiment [2] is reported as 0.6.

On to `Oc1c(C(c2ccccn2)N2CCOCC2)cc(Cl)c2cccnc12` (stereo unspecified), for which the “Ratio IC50” value in experiment [2] was determined as 1.6. On to `Cc1ccc(C(c2cc(Cl)c3cccnc3c2O)N2CCCC2)cc1` (stereo unspecified), for which the “Ratio IC50” value in experiment [2] is on record as 2.3. On the same count and under the same terms, the same measure for `Oc1c(C(c2cccs2)N2CCCCC2)ccc2cccnc12` (stereo unspecified): 0.8. Turning to `Oc1c(C(c2cccnc2)N2CCOCC2)cc(Cl)c2cccnc12` (stereo unspecified), the “Ratio IC50” value in experiment [2] was determined as 1.6. With `CCOCc1cc(CN2CCCC2)c(O)c2ncccc12`, the “Ratio IC50” value in [1] amounted to 6; in [3], 1.7. For `Cc1ccccc1N1CCN(Cc2ccc(O)c3ncccc23)CC1`, the “Ratio IC50” value in [1] came out at 0.7.

Take `CCOCc1cc(CN2CCN(C)CC2)c(O)c2ncccc12`: the “Ratio IC50” value in [1] is listed as 2.9; in experiment [3], 1.3. `CN1CCN(C(c2ccncc2)c2ccc3cccnc3c2O)CC1` (stereo unspecified): in experiment [3], the “Ratio IC50” value turned out to be 1.6.

For the molecule `Oc1c(C(c2ccccn2)N2CCCC2)ccc2cccnc12` (stereo unspecified), in [1], the “Ratio IC50” value turned out to be 4.4. Take `CCCOCc1cc(CN2CCN(C)CC2)c(O)c2ncccc12`: the “Ratio IC50” value was 3 in experiment [1] and 1.7 in experiment [3]. For the molecule `CN1CCN(Cc2ccc3cccnc3c2O)CC1`, in experiment [1], the “Ratio IC50” value came out at 2.3. With `CCOCc1cc(CN2CCOCC2)c(O)c2ncccc12`, the results for the “Ratio IC50” value in experiment [1] and in experiment [2] were 4.1 and 1.9, respectively. For `CN1CCN(C(c2cccs2)c2ccc3cccnc3c2O)CC1` (stereo unspecified), the “Ratio IC50” value in experiment [2] is listed as 0.8.

As to `Oc1c(CN2CCCC2)cc(Cl)c2cccnc12`, in [1], the “Ratio IC50” value was 3.8. Take `Oc1c(C(c2ccncc2)N2CCCC2)ccc2cccnc12` (stereo unspecified): the “Ratio IC50” value in [2] stood at 1.6.

For the molecule `CCCOCc1cc(CN2CCN(c3ccccc3)CC2)c(O)c2ncccc12`, the “Ratio IC50” value is on record as 2.4 in experiment [1] and 1.7 in [3]. For `CCOCc1cc(CN2CCN(c3ccccc3)CC2)c(O)c2ncccc12`, the “Ratio IC50” value in [1] came to 3.1; in experiment [3], 1.5. Consider `COCc1cc(CN2CCOCC2)c(O)c2ncccc12`, for which the results for the “Ratio IC50” value in [1], in experiment [2] and in [3] were 2.8, 1.7 and 1.1, respectively. Regarding `CC1CCN(Cc2cc(COC(C)C)c3cccnc3c2O)CC1`, the “Ratio IC50” value in experiment [1] is 4.1. For `COCc1cc(CN2CCN(c3ccccc3)CC2)c(O)c2ncccc12`, the “Ratio IC50” value turned out to be 3.9 in experiment [1] and 2.2 in experiment [2]. Turning to `CCN1CCN(C(c2cccnc2)c2ccc3cccnc3c2O)CC1` (stereo unspecified), the “Ratio IC50” value in experiment [2] came to 2.1; in experiment [3], 1. As for `Oc1c(C(c2cccnc2)N2CCCC2)ccc2cccnc12` (stereo unspecified), the “Ratio IC50” value in [2] stood at 1.8.

Consider `COCc1cc(CN2CCCCC2)c(O)c2ncccc12`, for which the “Ratio IC50” value is recorded as 6.3 in [1] and 1.3 in [3]. As for `CCN1CCN(C(c2cccs2)c2ccc3cccnc3c2O)CC1` (stereo unspecified), the “Ratio IC50” value in experiment [2] is listed as 0.6. Consider `Oc1c(C(c2ccccc2)N2CCOCC2)ccc2cccnc12` (stereo unspecified), for which the “Ratio IC50” value in [2] is recorded as 1.8. As to `CN1CCN(Cc2cnc3ccccc3c2O)CC1`, the “Ratio IC50” value in experiment [2] is on record as 1.99. With `Oc1c(C(c2ccncc2)N2CCCCC2)ccc2cccnc12` (stereo unspecified), the “Ratio IC50” value is on record as 7.8 in experiment [1] and 1.9 in experiment [2]. As to `CC(C)OCc1cc(CN2CCCCC2)c(O)c2ncccc12`, the entries for the “Ratio IC50” value in experiment [1] and in experiment [3] were 3.9 and 1.3, respectively. As for `CC1CCN(Cc2cc(Cl)c3cccnc3c2O)CC1`, the “Ratio IC50” value in [1] is 6.1.

Consider `Oc1ccc(CN2CCOCC2)c2cccnc12`, for which the “Ratio IC50” value in [2] stood at 0.7. In the case of `CCCOCc1cc(CN2CCCCC2)c(O)c2ncccc12`, the “Ratio IC50” value in [1] turned out to be 4.6; in [3], 1.5. Take `CCN1CCN(C(c2cc(Cl)c3cccnc3c2O)N2CCCC2)CC1` (stereo unspecified): the IC50 was 8.71 µM in experiment [4]; 3.31 µM in experiment [5] (read-out: pIC50 (converted)); 3.31 µM in [6] (read-out: pIC50 (converted)); 2.45 µM in experiment [7]; 1.17 µM in experiment [8] (read-out: pIC50 (converted)); 5.13 µM in [9]. Further, the “Ratio IC50” value was determined as 1.7 in experiment [1], 2.8 in experiment [2] and 1.3 in [3]. For `Oc1ccccc1CN1CCNCC1`, the IC50 in experiment [6] (read-out: IC50) and in [8] (read-out: IC50) was over 100 µM in each case.

As to `Oc1c(CN2CCCCCC2)cc(Cl)c2cccnc12`, the entries for the “Ratio IC50” value in experiment [1] and in experiment [3] were 2.1 and 1.3, respectively. As to `Oc1c(CN2CCc3ccccc3C2)ccc2cccnc12`, the IC50 in experiment [5] (read-out: IC50) worked out at 2.59 µM. Besides, the “Ratio IC50” value in experiment [1] was determined as 2; in [3], 1.5. For the molecule `Oc1c(CN2CCCC2)cc(Br)c2cccnc12`, the figures for the “Ratio IC50” value in experiment [1], in experiment [2] and in experiment [3] were 2.9, 9.8 and 1.5, respectively. For the same molecule, the IC50 in experiment [7] was 2.69 µM. Turning to `COCc1cc(CN2CCC(C)CC2)c(O)c2ncccc12`, the “Ratio IC50” value in experiment [1] came out at 6.1; in [3], 1.4. For the molecule `Oc1c(CN2CCOCC2)cc(Br)c2cccnc12`, the “Ratio IC50” value came out at 3.1 in experiment [1], 2.5 in experiment [2] and 1.5 in [3]. Turning to `CCOC(=O)C1CCN(Cc2cc(Cl)c3cccnc3c2O)CC1`, the “Ratio IC50” value in experiment [1] is recorded as 4.1.

For the molecule `CCN1CCN(C(c2ccccn2)c2cc(Cl)c3cccnc3c2O)CC1` (stereo unspecified), the “Ratio IC50” value in experiment [2] came to 1.2.

Regarding `CCN(CC)Cc1cc(Cl)c2cccnc2c1O`, the “Ratio IC50” value in experiment [1] is 6.2.

Take `CCOCc1cc(CN2CCCCC2)c(O)c2ncccc12`: the “Ratio IC50” value in experiment [1] was found to be 6. For the molecule `Oc1c(C(c2ccccc2)N2CCCCC2)cc(Cl)c2cccnc12` (stereo unspecified), the “Ratio IC50” value in [2] stood at 1.1.

Consider `CCOCc1cc(CN2CCC(C)CC2)c(O)c2ncccc12`, for which the “Ratio IC50” value in [1] was 5; in experiment [3], 1.5. With `Oc1ccc(CN2CCCC2)c2cccnc12`, in experiment [2], the “Ratio IC50” value was determined as 1.5. Regarding `Oc1c(C(c2ccccn2)N2CCCC2)cc(Cl)c2cccnc12` (stereo unspecified), in [1], the “Ratio IC50” value amounted to 3.7. Take `Oc1c(CN2CCCCC2)cc(Br)c2cccnc12`: the figures for the “Ratio IC50” value in [1] and in experiment [2] were 3.2 and 10.8, respectively.

`Oc1c(CN2CCCCC2)ccc2cccnc12`: the “Ratio IC50” value in experiment [1] is listed as 4.1.

Consider `Oc1cccc2cccnc12` [OXYQUINOLINE], for which, in [3], the “Ratio IC50” value worked out at 2.3.

The values above are taken from ChEMBL document CHEMBL5154931, “Structure-Activity Relationships of 8-Hydroxyquinoline-Derived Mannich Bases with Tertiary Amines Targeting Multidrug-Resistant Cancer” (J Med Chem, 2022).
